Assay results gathered from unrelated publications.
Compare with care: the assays were run in different laboratories.
Target: MAP kinase-activated protein kinase 5 (MAPKAPK5, Homo sapiens, UniProt Q8IW41)
Sequence (Q8IW41 1-473, as in one of the studies): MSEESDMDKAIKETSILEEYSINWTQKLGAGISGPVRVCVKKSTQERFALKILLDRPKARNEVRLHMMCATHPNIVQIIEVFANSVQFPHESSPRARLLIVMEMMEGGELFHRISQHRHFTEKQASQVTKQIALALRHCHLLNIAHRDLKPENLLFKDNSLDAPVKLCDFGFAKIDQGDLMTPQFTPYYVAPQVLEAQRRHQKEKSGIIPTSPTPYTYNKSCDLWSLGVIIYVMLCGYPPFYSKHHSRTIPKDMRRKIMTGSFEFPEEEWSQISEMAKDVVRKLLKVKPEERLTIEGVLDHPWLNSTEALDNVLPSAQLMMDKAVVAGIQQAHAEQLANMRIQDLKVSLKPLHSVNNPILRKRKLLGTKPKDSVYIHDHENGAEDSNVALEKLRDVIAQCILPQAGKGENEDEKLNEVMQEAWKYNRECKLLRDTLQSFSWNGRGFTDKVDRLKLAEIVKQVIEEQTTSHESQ

SMILES	assay	conditions	quantity	result
Cn1cc(-c2cccc(N3CCc4c(sc5c4CC(C)(C)C5)C3=O)c2CO)cc(Nc2ccncn2)c1=O	enzyme activity, inhibitor	1 µM	inhibition	3%
COc1cc(Nc2ncc(F)c(Nc3ccc4c(n3)NC(=O)C(C)(C)O4)n2)cc(OC)c1OC	binding, competition with immobilised ligand	10 µM	inhibition	19%
COc1ncccc1-c1cnn2ccc(N3CCN(C(=O)OC(C)C)CC3)nc12	binding, competition with immobilised ligand	1 µM	remaining binding	100%
N#CC1(c2ccccn2)CCN(Cc2cc(C(=O)O)c(=O)n3ccccc23)CC1	cell-free assay, competition with immobilised ligand	1 µM	remaining binding	56%
Nc1ncc(-c2nc(N3CCOCC3)nc(N3CCOCC3)n2)c(C(F)F)n1	binding, competition with immobilised ligand	10 µM	remaining binding	72%
Cn1cncc1[C@](O)(COc1ccc(C#N)cc1-c1ccc(OC(F)(F)F)cc1)c1ccc(C#N)cc1	cell-free assay, competition with immobilised ligand	1 µM	remaining binding	90%
CC(C)(C)c1cc(C=C(C#N)C#N)cc(Br)c1O	enzyme activity, inhibitor	0.5 µM	remaining activity	97.4%
C#Cc1n[nH]c2c(-c3cn([C@@H](C)c4ccccc4)c(=O)[nH]c3=O)cc(F)cc12	enzyme activity, inhibitor	0.1 µM	inhibition	1.8%
Cn1cc(-c2cc(F)cc(N3CCn4c(cc5c4CCCC5)C3=O)c2CO)cc(Nc2ccc(N3CCN(C4COC4)CC3)cn2)c1=O	enzyme activity, inhibitor	0.1 µM	inhibition	9%
C#Cc1n[nH]c2c(-c3cn(C(C)c4ccccn4)c(=O)[nH]c3=O)cc(F)cc12 (centres unmarked)	enzyme activity, inhibitor	1 µM	inhibition	5.8%
O=c1[nH]c2ccccc2n1C1CCN(Cc2ccc(-c3[nH]c4cc5ncnc5cc4nc3-c3ccccc3)cc2)CC1	cell-free assay	0.5 µM	remaining signal	97.4%
